From article PMC10840089 (RSC Advances, 2024)
“Also recorded” adds a separate entry of the source.

What was measured:
[1] = biological target: T1, α-amylase from porcine pancreas (Sus scrofa, UniProt P00690); test: α-amylase inhibition assay; format: biochemical
T1 sequence (P00690 16-511): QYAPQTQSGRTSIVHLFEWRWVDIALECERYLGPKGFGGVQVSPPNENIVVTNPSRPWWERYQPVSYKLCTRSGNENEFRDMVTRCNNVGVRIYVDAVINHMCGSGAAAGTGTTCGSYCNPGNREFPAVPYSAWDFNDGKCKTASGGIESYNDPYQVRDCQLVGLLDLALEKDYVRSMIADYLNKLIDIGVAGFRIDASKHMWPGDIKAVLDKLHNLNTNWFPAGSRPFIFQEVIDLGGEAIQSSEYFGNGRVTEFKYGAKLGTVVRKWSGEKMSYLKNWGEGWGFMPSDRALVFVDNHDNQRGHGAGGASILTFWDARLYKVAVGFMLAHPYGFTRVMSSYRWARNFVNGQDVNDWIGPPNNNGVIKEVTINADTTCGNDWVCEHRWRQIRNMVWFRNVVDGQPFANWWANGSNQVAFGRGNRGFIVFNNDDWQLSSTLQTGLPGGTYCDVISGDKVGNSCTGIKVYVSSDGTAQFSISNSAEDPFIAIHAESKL

[2] = biological target: T1, α-amylase from porcine pancreas; test: α-amylase inhibition kinetics; format: biochemical; conditions: for type (mechanism) of α-amylase inhibition: Lineweaver–Burk plot, starch 0.5 to 2.5%
Outline: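 Porcine pancreatic enzyme (1151 U mg−1 protein) diluted in 0.2 mol L−1 phosphate buffer, pH 6, preincubated with test compound (6.25–50 μM) 5 min at 25 °C. Soluble starch (0.5–2.5%) then added, 10 min at 25 °C. Reducing sugar measured with DNS (boiling water, 15 min) at 540 nm against a glucose standard curve. Inhibition type taken from Lineweaver–Burk plots, Vmax and KM by graph fitting.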

| Structure (SMILES) | IC50 [1] [µM] | Ki [2] [µM] | type (mechanism) of α-amylase inhibition [2] |
| --- | --- | --- | --- |
| C=C1CC[C@@H]2C(C)(C)C(=O)/C(=C/c3cccc(OC(F)(F)C(F)F)c3)C[C@@]2(C)[C@@H]1COc1ccc2ccc(=O)oc2c1 [Compound 3k, 7-(((1R,4aS,8aR)-5,5,8a-trimethyl-2-methylene-6-oxo-7-((E)-3-(1,1,2,2-tetrafluoroethoxy)benzylidene)decahydronaphthalen-1-yl)methoxy)-2H-chromen-2-one] | 7.24 ± 0.36 | 1.02 | mixed competitive-non-competitive inhibitors |
| C=C1CC[C@@H]2C(C)(C)C(=O)CC[C@@]2(C)[C@@H]1COc1ccc2ccc(=O)oc2c1 [Compound 2, 7-(((1R,4aS,8aR)-5,5,8a-trimethyl-2-methylene-6-oxodecahydronaphthalen-1-yl)methoxy)-2H-chromen-2-one] | 25 ± 0.99 | – | – |
| C=C1CC[C@@H]2C(C)(C)C(=O)/C(=C/c3ccccc3)C[C@@]2(C)[C@@H]1COc1ccc2ccc(=O)oc2c1 [Compound 3a, 7-(((1R,4aS,8aR)-7-((E)-benzylidene)-5,5,8a-trimethyl-2-methylene-6-oxodecahydronaphthalen-1-yl)methoxy)-2H-chromen-2-one] | 29 ± 0.65 | – | – |
| C=C1CC[C@@H]2C(C)(C)C(=O)/C(=C/c3ccccc3OC)C[C@@]2(C)[C@@H]1COc1ccc2ccc(=O)oc2c1 [Compound 3i, 7-(((1R,4aS,8aR)-7-((E)-2-methoxybenzylidene)-5,5,8a-trimethyl-2-methylene-6-oxodecahydronaphthalen-1-yl)methoxy)-2H-chromen-2-one] | 14.5 ± 0.3 | – | – |
| C=C1CC[C@@H]2C(C)(C)C(=O)/C(=C/c3ccc(OC)c(OC)c3)C[C@@]2(C)[C@@H]1COc1ccc2ccc(=O)oc2c1 [Compound 3j, 7-(((1R,4aS,8aR)-7-((E)-3,4-dimethoxybenzylidene)-5,5,8a-trimethyl-2-methylene-6-oxodecahydronaphthalen-1-yl)methoxy)-2H-chromen-2-one] | 13 ± 0.96 | – | non-competitive inhibition |
| C=C1CC[C@@H]2C(C)(C)C(=O)/C(=C/c3ccc(C(C)(C)C)cc3)C[C@@]2(C)[C@@H]1COc1ccc2ccc(=O)oc2c1 [Compound 3g, 7-(((1R,4aS,8aR)-7-((E)-4-(tert-butyl)benzylidene)-5,5,8a-trimethyl-2-methylene-6-oxodecahydronaphthalen-1-yl)methoxy)-2H-chromen-2-one] | 22.7 ± 0.86 | – | – |
| C=C1CC[C@@H]2C(C)(C)C(=O)/C(=C/c3ccc4ccccc4c3)C[C@@]2(C)[C@@H]1COc1ccc2ccc(=O)oc2c1 [Compound 3b, 7-(((1R,4aS,8aR,E)-5,5,8a-trimethyl-2-methylene-7-(naphthalen-2-ylmethylene)-6-oxodecahydronaphthalen-1-yl)methoxy)-2H-chromen-2-one] | 14.4 ± 0.3 | – | – |
| C=C1CC[C@@H]2C(C)(C)C(=O)/C(=C/c3ccc(N4CCCC4)cc3)C[C@@]2(C)[C@@H]1COc1ccc2ccc(=O)oc2c1 [Compound 3m, 7-(((1R,4aS,8aR)-5,5,8a-trimethyl-2-methylene-6-oxo-7-((E)-4-(pyrrolidin-1-yl)benzylidene)decahydronaphthalen-1-yl)methoxy)-2H-chromen-2-one] | 8.83 ± 0.22 | – | mixed non-competitive-uncompetitive inhibitor; also recorded: mixed non-competitive-uncompetitive inhibition |
| C=C1CC[C@@H]2C(C)(C)C(=O)/C(=C/c3ccc(N(C)C)cc3)C[C@@]2(C)[C@@H]1COc1ccc2ccc(=O)oc2c1 [Compound 3l, 7-(((1R,4aS,8aR)-7-((E)-4-(dimethylamino)benzylidene)-5,5,8a-trimethyl-2-methylene-6-oxodecahydronaphthalen-1-yl)methoxy)-2H-chromen-2-one] | 10.8 ± 0.6 | – | mixed competitive-non-competitive inhibitors |

More lines, main results first:

| IC50 [1] [µM] | Ki [2] [µM] | Structure (SMILES) | type (mechanism) of α-amylase inhibition [2] |
| --- | --- | --- | --- |
| 15.4 ± 0.29 | – | C=C1CC[C@@H]2C(C)(C)C(=O)/C(=C/c3ccc(Br)cc3)C[C@@]2(C)[C@@H]1COc1ccc2ccc(=O)oc2c1 [Compound 3e, 7-(((1R,4aS,8aR)-7-((E)-4-bromobenzylidene)-5,5,8a-trimethyl-2-methylene-6-oxodecahydronaphthalen-1-yl)methoxy)-2H-chromen-2-one] | – |
| 13.2 ± 0.73 | – | C=C1CC[C@@H]2C(C)(C)C(=O)/C(=C/c3ccc(F)cc3)C[C@@]2(C)[C@@H]1COc1ccc2ccc(=O)oc2c1 [Compound 3c, 7-(((1R,4aS,8aR)-7-((E)-4-fluorobenzylidene)-5,5,8a-trimethyl-2-methylene-6-oxodecahydronaphthalen-1-yl)methoxy)-2H-chromen-2-one] | – |
| 17.2 ± 0.5 | – | C=C1CC[C@@H]2C(C)(C)C(=O)/C(=C/c3ccc(Cl)cc3)C[C@@]2(C)[C@@H]1COc1ccc2ccc(=O)oc2c1 [Compound 3d, 7-(((1R,4aS,8aR)-7-((E)-4-chlorobenzylidene)-5,5,8a-trimethyl-2-methylene-6-oxodecahydronaphthalen-1-yl)methoxy)-2H-chromen-2-one] | – |
| 13.5 ± 0.54 | – | C=C1CC[C@@H]2C(C)(C)C(=O)/C(=C/c3ccc(OC)cc3)C[C@@]2(C)[C@@H]1COc1ccc2ccc(=O)oc2c1 [Compound 3h, 7-(((1R,4aS,8aR)-7-((E)-4-methoxybenzylidene)-5,5,8a-trimethyl-2-methylene-6-oxodecahydronaphthalen-1-yl)methoxy)-2H-chromen-2-one] | – |
| 22.3 ± 0.9 | – | C=C1CC[C@@H]2C(C)(C)C(=O)/C(=C/c3ccc(C)cc3)C[C@@]2(C)[C@@H]1COc1ccc2ccc(=O)oc2c1 [Compound 3f, 7-(((1R,4aS,8aR)-5,5,8a-trimethyl-7-((E)-4-methylbenzylidene)-2-methylene-6-oxodecahydronaphthalen-1-yl)methoxy)-2H-chromen-2-one] | – |
